Results: ChEMBL document CHEMBL2321728, “Vectorization efforts to increase Gram-negative intracellular drug concentration: a case study on HldE-K inhibitors” (J Med Chem, 2013)
pIC50: −log10 of the molar value. Active and inactive are the calls of the source. No cut-off for these calls is given here.

Key:
Escherichia coli [1] = assay: Antimicrobial activity against tolC-deficient Escherichia coli K1 assessed as inhibition of LPS biosynthesis at 32 ug/ml after 5 hrs by SDS-PAGE analysis; format: functional, organism-based
Outline: (§1)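 LB-grown exponential cells (OD about 0.15) diluted to 5 × 10^5 CFU/mL and exposed to compound (water/DMSO 50/50) at 37 °C for about 5 h, to OD 0.2–0.4. OD-normalized pellets lysed in SDS/β-mercaptoethanol at 95–100 °C, then proteinase K 1 h at 55 °C. LPS resolved by 16% SDS-PAGE and silver stained.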

[2] = Inhibition of Escherichia coli HldE-kinase preincubated for 30 mins prior to substrate addition measured after 30 mins by luminescence assay
Outline: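 E. coli HldE (3 nM) preincubated with inhibitor for 30 min at room temperature in pH 7.5 Hepes buffer with MnCl2, KCl, Triton X-100, DTT and MBP. Reaction started with 0.2 μM β-heptose 7-phosphate and 0.2 μM ATP, run 30 min at room temperature. Remaining ATP measured by luciferase/luciferin luminescence. IC50 from 6–10 concentrations fitted to a Langmuir model.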

Escherichia coli [3] = assay: Antimicrobial activity against wild type Escherichia coli K1 measured after overnight incubation by serial dilution method in presence of erythromycin; format: functional
Escherichia coli [4] = assay: Antimicrobial activity against tolC-deficient Escherichia coli K1 measured after overnight incubation by serial dilution method in presence of erythromycin; format: functional
Escherichia coli [5] = assay: Antimicrobial activity against acrAB, tolC-deficient Escherichia coli str. K-12 substr. MG1655 measured after overnight incubation by serial dilution method in presence of erythromycin; format: functional
Escherichia coli [6] = assay: Antimicrobial activity against acrAB, tolC-deficient Escherichia coli str. K-12 substr. MG1655 measured after overnight incubation by serial dilution method in presence of erythromycin in iron depleted medium; format: functional
Outline: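 MIC in M9 medium supplemented with D-glucose, thiamine, casein and apotransferrin (M9S), which is the iron-depleted medium. Erythromycin at 0.13 μg/mL. Inoculum 5 × 10^5 CFU/mL. Compound serial dilutions in 2% DMSO, overnight at 35 °C, visual read-out.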

Escherichia coli [7] = assay: Antimicrobial activity against wild type Escherichia coli K1 assessed as inhibition of LPS biosynthesis at 30 ug/ml after 5 hrs by SDS-PAGE analysis; format: functional, organism-based; outline: as §1
Escherichia coli [8] = assay: Antimicrobial activity against wild type Escherichia coli K1 after overnight incubation by checkerboard assay; format: functional
Outline: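 Checkerboard against E. coli K1 (018:K1:H7) wild type. Early to log phase preculture suspended in ca-MHB to a final inoculum of 5 × 10^5 CFU/mL. Combined serial dilutions of kanamycin, the unvectorized inhibitor or bis(3-aminopropyl)amine with erythromycin, in 2% DMSO. Incubated overnight at 35 °C; MIC of each combination read by visual inspection.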

Compound | inhibition (Escherichia coli [1]) | pIC50 [2] | MIC (Escherichia coli [3]) [µg/mL] | MIC (Escherichia coli [4]) [µg/mL] | MIC (Escherichia coli [5]) [µg/mL] | MIC (Escherichia coli [6]) [µg/mL] | inhibition (Escherichia coli [7]) | MIC (Escherichia coli [8]) [µg/mL]
NCCCN(CCCN)C(=O)COc1ccc2sc(CNc3nncc(-c4c(Cl)cccc4Cl)n3)nc2c1 | inactive | 6.29 | 8 | 4 | – | – | – | –
COc1ccc2sc(CNc3nncc(-c4c(C)cc(NCCN(C)C)cc4C)n3)nc2c1 | – | 7.09 | > 64 | – | 32 | – | – | –
CN(C)CC(CN(C)C)NC(=O)COc1ccc2sc(CNc3nncc(-c4c(Cl)cccc4Cl)n3)nc2c1 | inactive | 6.38 | > 64 | 32 | – | – | – | –
CCN1CCN(C(=O)NCCOc2ccc3sc(CNc4nncc(-c5c(C)cccc5O)n4)nc3c2)C(=O)C1=O | – | 6.28 | > 32 | – | > 32 | 8 | – | –
CS(=O)(=O)NC(=O)COc1ccc2sc(CNc3nncc(-c4c(Cl)cccc4Cl)n3)nc2c1 | – | 7.80 | > 64 | – | 16 | 16 | – | –
O=S(=O)(NCCOc1ccc2sc(CNc3nncc(-c4c(Cl)cccc4Cl)n3)nc2c1)c1ccc(O)c(O)c1 | – | 7.48 | > 64 | – | 4 | 2 | – | –
Cc1cc(NCCN(C)C)cc(C)c1-c1cnnc(NCc2nc3cc(OCCN)ccc3s2)n1 | inactive | 5.85 | > 64 | > 64 | – | – | – | –
NC[C@H]1O[C@H](O[C@H]2[C@H](O)[C@@H](O[C@H]3O[C@H](Cn4cc(CNC(=O)COc5ccc6sc(CNc7nncc(-c8c(Cl)cccc8Cl)n7)nc6c5)nn4)[C@@H](O)[C@H](N)[C@H]3O)[C@H](N)C[C@@H]2N)[C@H](O)[C@@H](O)[C@@H]1O | – | 7.01 | 8 | 2 | 4 | – | inactive | –
Cc1cc(NCCN(C)C)cc(C)c1-c1cnnc(NCc2nc3cc(O)ccc3s2)n1 | – | 6.11 | > 64 | – | 16 | – | – | –
O=C(NCCOc1ccc2sc(CNc3nncc(-c4c(Cl)cccc4Cl)n3)nc2c1)c1cc(=O)c(O)co1 | – | 7.15 | > 64 | – | > 64 | 2 | – | –
O=C(O)COc1ccc2sc(CNc3nncc(-c4c(Cl)cccc4Cl)n3)nc2c1 | – | 7.72 | > 64 | – | – | – | – | –
NC[C@H]1O[C@H](O[C@H]2[C@H](O)[C@@H](O[C@H]3O[C@H](CO)[C@@H](O)[C@H](N)[C@H]3O)[C@H](N)C[C@@H]2N)[C@H](O)[C@@H](O)[C@@H]1O [KANAMYCIN] | – | – | – | – | – | – | – | 8
Cc1cc(NC(=O)CN(C)C)cc(C)c1-c1cnnc(NCc2nc3cc(O)ccc3s2)n1 | – | 6.06 | > 64 | – | 16 | – | – | –
O=C(COc1ccc2sc(CNc3nncc(-c4c(Cl)cccc4Cl)n3)nc2c1)OCc1cc(=O)c(O)cn1O | – | 7.52 | > 64 | – | > 64 | 32 | – | –
CN1CCN(CCOc2ccc3sc(CNc4nncc(-c5c(Cl)cccc5Cl)n4)nc3c2)CC1 | inactive | 6.96 | > 64 | 32 | – | – | – | –
O=C(COc1ccc2sc(CNc3nncc(-c4c(Cl)cccc4Cl)n3)nc2c1)NO | – | 9.00 | > 64 | – | 2 | 1 | – | –
NCCCN(CCCN)CCOc1ccc2sc(CNc3nncc(-c4c(Cl)cccc4Cl)n3)nc2c1 | inactive | 6.20 | 4 | 2 | – | – | – | –
NCCNCCNC(=O)COc1ccc2sc(CNc3nncc(-c4c(Cl)cccc4Cl)n3)nc2c1 | inactive | 6.96 | 32 | 8 | – | – | – | –
CC[C@H]1OC(=O)[C@H](C)[C@@H](O[C@H]2C[C@@](C)(OC)[C@@H](O)[C@H](C)O2)[C@H](C)[C@@H](O[C@@H]2O[C@H](C)C[C@H](N(C)C)[C@H]2O)[C@](C)(O)C[C@@H](C)C(=O)[C@H](C)[C@@H](O)[C@]1(C)O [ERYTHROMYCIN] | – | – | – | – | – | – | – | 16
NCCN(CCN)CCNC(=O)COc1ccc2sc(CNc3nncc(-c4c(Cl)cccc4Cl)n3)nc2c1 | inactive | 6.24 | 8 | 4 | – | – | – | –
O=C(COc1ccc2sc(CNc3nncc(-c4c(Cl)cccc4Cl)n3)nc2c1)NCCO | Active | 7.26 | > 64 | – | – | – | – | –
COc1ccc2sc(CNc3nncc(-c4c(C)cccc4O)n3)nc2c1 | – | 7.16 | – | – | – | – | – | –
O=C(NCCOc1ccc2sc(CNc3nncc(-c4c(Cl)cccc4Cl)n3)nc2c1)[C@@H]1CSC(c2ccccc2O)=N1 | – | 6.18 | > 32 | – | > 32 | > 32 | – | –
Cn1nc(O)c(=O)nc1SCCOc1ccc2sc(CNc3nncc(-c4c(Cl)cccc4Cl)n3)nc2c1 | – | 7.60 | > 64 | – | 2 | 1 | – | –
